Data as given in PMC11225362 (iScience, 2024).
Several values for one entry are separate records, joined by “and”; a condition that tells them apart may be missing. Equal entries are not always repeated. Entries after “also recorded” stand apart in the source; their conditions may differ. One block for each molecule: values may come before it.

Legend:
[1] = target: human constitutive 20S proteasome (Homo sapiens, UniProt P25787+P60900); test: Fluorogenic small peptide assay with purified 20S proteasome; assay type: biochemical; details: for EC200 (concentration at which degradation rate is enhanced 2-fold, 200%): equimolar mixture of Suc-LLVY-AMC, Z-LLE-AMC, Boc-LRR-AMC, mean ± SD, n = 3
How it was run: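 Human constitutive 20S proteasome (0.5 nM) in 38 mM Tris, 100 mM NaCl, pH 7.8 was preincubated 20 min at 37°C with test compound (3.75–30 μM, or 9 points 0.16–30 μM) in DMSO (2% final). Suc-LLVY-, Z-LLE- and Boc-LRR-AMC were added at 6.67 μM final each. AMC release (380/460 nm) was read at 37°C for 1 h. Hydrolysis rate was expressed relative to vehicle, and EC200 was taken as the 2-fold-rate concentration.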

purified 20S proteasome [2] = target: T1, purified 20S proteasome (Homo sapiens, UniProt P25787+P60900); test: Purified α-synuclein digestion with 20S proteasome; assay type: biochemical; details: 10 nM 20S, 300 nM α-synuclein, 3.5 h, 37°C
How it was run: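 Purified human 20S proteasome (10 nM final) in 50 mM HEPES, 5 mM DTT, pH 7.2 was preincubated 45 min at 37°C with test compound in DMSO or DMSO alone. Purified α-synuclein (300 nM final) was added, and digestion ran 3.5 h at 37°C. GAPDH (0.5 μM) served as loading control. Samples were boiled 15 min in SDS buffer and immunoblotted with anti-α-synuclein (1:1333).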

purified 20S proteasome [3] = target: T1, purified 20S proteasome; test: Purified p25α digestion with 20S proteasome; assay type: biochemical; details: 10 μM compound; 7.5 nM 20S, 500 nM p25α, 3 h
How it was run: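 20S proteasome (7.5 nM final) in 120 mM NaCl, 50 mM Tris, 0.1% β-mercaptoethanol, pH 7.2 was exposed to 10 μM test compound or DMSO for 30 min at 37°C. Purified p25α was pretreated with 100 μM DTE for 30 min at room temperature, then added at 500 nM final for 3 h. GAPDH (0.5 μM) was the loading control. Samples were boiled in SDS buffer and immunoblotted.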

[4] = test system: A53T α-synuclein in HEK-293T cells; test: A53T α-synuclein levels in transfected HEK-293T cells; assay type: cell-based; details: for α-synuclein remaining: 0.75 μM, A53T α-synuclein; for A53T α-synuclein remaining: vs DMSO
p25α in HEK-293T cells = test: p25α levels in transfected HEK-293T cells; assay type: cell-based; details: 10 μM, 16 h
How it was run: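 HEK-293T cells were transiently transfected with TPPP/p25α and A53T α-synuclein plasmids, and protein was expressed for 48 h. Cells were then treated 16 h with 10 μM test compound, DMSO, or 30 nM bortezomib as control. p25α was quantified by immunoblot in triplicate.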

p25α in PC12 cells = test: p25α levels in PC12 cells; assay type: cell-based, rat; details: 10 μM
[5] = test system: A53T α-synuclein in HEK-293T cells; test: A53T α-synuclein levels in HEK-293T cells pre-treated with Bafilomycin A1; assay type: cell-based; details: 10 μM after 1 h pre-treatment with 500 nM Bafilomycin A1, HEK-293T
How it was run: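 HEK-293T cells transiently expressing A53T α-synuclein (48 h expression) were pretreated with 500 nM bafilomycin A1 and exposed to 10 μM test compound. α-Synuclein levels were then determined by SDS-PAGE immunoblotting with anti-α-synuclein (1:1333).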

[6] = test system: ubiquitin in HEK-293T cells; test: Ubiquitin levels in unmodified HEK-293T cells; assay type: cell-based; details: for levels of ubiquitin: 10 μM
How it was run: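 Untransfected HEK-293T cells were treated with 10 μM test compound, DMSO vehicle, or 100 nM bortezomib. Ubiquitin levels were visualized and quantified by immunoblotting relative to vehicle.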

[7] = test system: proteasome activity in PC12 cells; assay type: cell-based, rat; details: 3 μM, 72 h; co-transfected PC12; untreated model 8%
How it was run: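 PC12 cells (RPMI 1640 with 5% FBS and 10% horse serum) were strained and plated at 2,500 cells/well in 384-well plates. Cells were co-transfected with 0.5 μg A53T α-synuclein and 0.1 μg p25α plasmids for 24 h. They were then treated with 3 μM test compound or DMSO (0.03% final) for 72 h. Proteasome Glo reagent was added and luminescence recorded.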

PC12 cells = assay type: cell-based, rat; details: 3 μM, 72 h; co-transfected PC12; untreated model 25%

- EC200 (concentration at which degradation rate is enhanced 2-fold, 200%) [1]: 2.0 µM
Molecule: O=C(Cn1c2ccccc2c2ccncc21)N(c1ccc(F)cc1)c1ccc(F)cc1 [Compound 6, N,N-bis(4-fluorophenyl)-2-(9H-pyrido[3,4-b]indol-9-yl)acetamide]

- EC200 (concentration at which degradation rate is enhanced 2-fold, 200%) [1]: 1.6 µM
- α-synuclein remaining (purified 20S proteasome [2]; 5 μM compound): 45%
- α-synuclein remaining (purified 20S proteasome [2]; 15 μM compound): 28%
- p25α remaining compared to DMSO treated samples (purified 20S proteasome [3]): 29%
Molecule: O=C(CCn1c2ccccc2c2ccccc21)N(c1ccc(F)cc1)c1ccc(F)cc1 [Compound 1, 3-(9H-carbazol-9-yl)-N,N-bis(4-fluorophenyl)propanamide]
- α-synuclein remaining [4]: 55%
- decrease of A53T α-synuclein ([4]; 1 μM, 16 h): 67%
- A53T α-synuclein remaining ([4]; 1 μM, 16 h): 64%
- A53T α-synuclein remaining ([4]; 15 μM, 16 h): 21%
- reduction of p25α (p25α in HEK-293T cells): 45%
- p25α remaining (p25α in PC12 cells): 40%
- A53T α-synuclein remaining [5]: 16%
- levels of ubiquitin [6]: didn’t impact the levels of ubiquitin significantly
- proteasome activity remaining [7]: 29%

- EC200 (concentration at which degradation rate is enhanced 2-fold, 200%) [1]: 1.2 µM
- α-synuclein remaining (purified 20S proteasome [2]; 5 μM compound): 58%
- α-synuclein remaining (purified 20S proteasome [2]; 15 μM compound): 33%
- p25α remaining compared to DMSO treated samples (purified 20S proteasome [3]): 28%
Molecule: N,N-bis(4-fluorophenyl)-2-(2-methyl-9H-carbazol-9-yl)acetamide [Compound 4]
- α-synuclein remaining [4]: 72%
- A53T α-synuclein remaining ([4]; 5 μM, 16 h): 30%
- A53T α-synuclein remaining ([4]; 10 μM, 16 h): 14%
- A53T α-synuclein remaining ([4]; 15 μM, 16 h): 11%
- reduction of p25α (p25α in HEK-293T cells): non-significant
- p25α remaining (p25α in PC12 cells): 67%
- A53T α-synuclein remaining [5]: 28%
- levels of ubiquitin [6]: didn’t impact the levels of ubiquitin significantly
- cell viability (PC12 cells): 75%
- proteasome activity remaining [7]: 34%

- α-synuclein remaining (purified 20S proteasome [2]; 5 μM compound): 60%
- α-synuclein remaining (purified 20S proteasome [2]; 15 μM compound): 40%
Molecule: CCOC(=O)[C@]1(c2ccccc2)N=C(c2ccc(OC)cc2)N(Cc2ccccc2)[C@@H]1c1ccc(NCc2ccccc2)cc1 [TCH-165, reference compound]
- A53T α-synuclein remaining ([4]; 10 μM, 16 h): 52% and 40%

- EC200 (concentration at which degradation rate is enhanced 2-fold, 200%) [1]: 1.6 µM
Molecule: O=C(Cn1ccc2ccc(Cl)cc21)N(c1ccc(F)cc1)c1ccc(F)cc1 [Compound 10, 2-(6-chloro-1H-indol-1-yl)-N,N-bis(4-fluorophenyl)acetamide]

- EC200 (concentration at which degradation rate is enhanced 2-fold, 200%) [1]: 3.8 µM
Molecule: O=C(Cn1c2ccccc2c2ccccc21)N(c1ccc(F)cc1)c1ccc(F)cc1 [Compound 2, 2-(9H-carbazol-9-yl)-N,N-bis(4-fluorophenyl)acetamide]

Molecule: CC(C)C[C@H](NC(=O)[C@H](Cc1ccccc1)NC(=O)c1cnccn1)B(O)O [BTZ, Bortezomib, reference compound]
- increase of A53T α-synuclein levels ([4]; 30 nM, 16 h): 148% and 135%
- ubiquitin as compared to the vehicle ([6]; 100 nM): 298%

- EC200 (concentration at which degradation rate is enhanced 2-fold, 200%) [1]: 3.8 µM
Molecule: O=C(CCn1c2ccccc2c2ccncc21)N(c1ccc(F)cc1)c1ccc(F)cc1 [Compound 5, N,N-bis(4-fluorophenyl)-3-(9H-pyrido[3,4-b]indol-9-yl)propanamide]

- EC200 (concentration at which degradation rate is enhanced 2-fold, 200%) [1]: 1.3 µM
Molecule: O=C(CCn1c(=O)oc2ccccc21)N(c1ccc(F)cc1)c1ccc(F)cc1 [Compound 13, N,N-bis(4-fluorophenyl)-3-(2-oxobenzo[d]oxazol-3(2H)-yl)propanamide]

- EC200 (concentration at which degradation rate is enhanced 2-fold, 200%) [1]: 0.9 µM
- α-synuclein remaining (purified 20S proteasome [2]; 15 μM compound): 33%
Molecule: O=C(CCn1c2ccccc2c2ccc(Cl)cc21)N(c1ccc(F)cc1)c1ccc(F)cc1 [Compound 3, 3-(2-chloro-9H-carbazol-9-yl)-N,N-bis(4-fluorophenyl)propanamide]

- EC200 (concentration at which degradation rate is enhanced 2-fold, 200%) [1]: 8.0 µM
Molecule: O=C(CN1CCOc2ccccc21)N(c1ccc(F)cc1)c1ccc(F)cc1 [Compound 12, 2-(2,3-dihydro-4H-benzo[b][1,4]oxazin-4-yl)-N,N-bis(4-fluorophenyl)acetamide]

- EC200 (concentration at which degradation rate is enhanced 2-fold, 200%) [1]: 7.5 µM
Molecule: O=C(Cn1ccc2ccccc21)N(c1ccc(F)cc1)c1ccc(F)cc1 [Compound 8, N,N-bis(4-fluorophenyl)-2-(1H-indol-1-yl)acetamide]

- EC200 (concentration at which degradation rate is enhanced 2-fold, 200%) [1]: 7.5 µM
Molecule: O=C(CCn1ccc2ccccc21)N(c1ccc(F)cc1)c1ccc(F)cc1 [Compound 7, N,N-bis(4-fluorophenyl)-3-(1H-indol-1-yl)propanamide]

Molecule: CN(C)CCC(=O)N(c1ccc(F)cc1)c1ccc(F)cc1 [Compound 19, 3-(dimethylamino)-N,N-bis(4-fluorophenyl)propanamide]
- p25α remaining compared to DMSO treated samples (purified 20S proteasome [3]): didn’t show significant impact on the rate of p25α degradation
- reduction of p25α (p25α in HEK-293T cells): didn’t impact the levels of p25α
- levels of ubiquitin [6]: didn’t impact the levels of ubiquitin significantly

- 20S proteasome activation (in words) ([1]; fluorogenic peptide assay): abrogated all 20S proteasome activity
Molecule: O=C(Cn1c(=O)oc2ccccc21)N(c1ccc(F)cc1)c1ccc(F)cc1 [Compound 14, N,N-bis(4-fluorophenyl)-2-(2-oxobenzo[d]oxazol-3(2H)-yl)acetamide]
- A53T α-synuclein remaining ([4]; 15 μM, 16 h): no significant effect on degradation; also recorded: no impact on the levels of A53T α-synuclein

- EC200 (concentration at which degradation rate is enhanced 2-fold, 200%) [1]: 9.0 µM
Molecule: 3-(2,3-dihydro-4H-benzo[b][1,4]oxazin-4-yl)-N,N-bis(4-fluorophenyl)propenamide [Compound 11]
